Data on 13 compounds can be found in ChEMBL document CHEMBL4308840, “Identification of the First Synthetic Allosteric Modulator of the CB2 Receptors and Evidence of Its Efficacy for Neuropathic Pain Relief” (2018).

The target of assay [1] is Cannabinoid receptor 2 (Homo sapiens) (UniProt P34972). Nature of the assay: Positive allosteric modulation of human CB2R expressed in CHO cell membranes assessed as increase in [3H]CP55940 binding after 60 mins by liquid scintillation spectrometric method. The method in brief: (§1)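 Membranes (50 µg protein) from CHO cells stably expressing human CB1R or CB2R, incubated with 0.7 nM [3H]CP55940 in 50 mM Tris binding buffer with 0.1% BSA, pH 7.4, at 37 °C for 60 min. Vehicle 0.1% DMSO. Ended with ice-cold buffer and vacuum filtration through GF/B filters, then liquid scintillation counting. Specific binding is total minus binding with 1 µM unlabelled CP55940. Six independent experiments, each in duplicate.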
Sequence of Cannabinoid receptor 2 (Homo sapiens) (P34972 whole entry): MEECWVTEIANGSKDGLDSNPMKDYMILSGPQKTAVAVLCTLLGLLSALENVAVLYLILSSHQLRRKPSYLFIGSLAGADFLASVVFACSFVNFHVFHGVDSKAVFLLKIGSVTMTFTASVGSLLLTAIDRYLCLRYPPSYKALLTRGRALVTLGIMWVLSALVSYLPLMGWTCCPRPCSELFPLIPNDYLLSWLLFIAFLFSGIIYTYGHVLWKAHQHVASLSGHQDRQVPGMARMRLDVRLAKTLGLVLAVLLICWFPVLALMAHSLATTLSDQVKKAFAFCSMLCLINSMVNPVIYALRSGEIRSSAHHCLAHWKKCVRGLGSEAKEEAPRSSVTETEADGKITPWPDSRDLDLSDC

The target of assay [2] is Cannabinoid receptor 1 (Homo sapiens) (UniProt P21554). Nature of the assay: Displacement of [3H]CP55940 from human CB1R expressed in CHO cell membranes at 100 nM after 60 mins by liquid scintillation spectrometric method. The gist of the method:
as §1
Background: Displacement assays read how much labelled ligand stays bound in the presence of the test substance.

For assay [3], the system named is Mus musculus. Put plainly: Antinociceptive activity in CD-1 albino mouse model of oxaliplatin-induced neuropathic pain assessed as increase in licking latency at 1 to 10 mg/kg, po treated 15 mins after MAGL inhibitor trans-(1-(1-(1H-1,2,4-Triazole-1-carbonyl)piperidin-4-yl)-4-benzo[d][1,3]dioxol-5-yl)-3-(4-fluorophenyl)azetidin-2-one treatment on day 15 post oxaliplatin treatment and measured up to 75 mins post dose by cold plate test. The format is functional. The method in brief: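 Oxaliplatin model in male CD-1 mice: 2.4 mg kg-1 i.p. in 5% glucose on days 1-2, 5-9 and 12-14, tested day 15. MAGL inhibitor F 1 mg kg-1 p.o. was combined with oral test dosing, both in 1% carboxymethylcellulose. Cold plate latency at 4 °C, 60 s cut-off, read 15–75 min after dosing. 16 mice over 2 sets; ANOVA/Bonferroni; synergy by Chou-Talalay combination index.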

Assay [4] addresses Cannabinoid receptor 1 (Homo sapiens) (UniProt P21554). Nature of the assay: Positive allosteric modulation of human CB1R expressed in CHO cell membranes assessed as increase in [3H]CP55940 binding at 10 uM after 60 mins by liquid scintillation spectrometric method.
The target in assay [5] is Cannabinoid receptor 2 (Homo sapiens) (UniProt P34972). Nature of the assay: Positive allosteric modulation of human CB2R expressed in CHO cell membranes assessed as decrease in [3H]CP55940 dissociation at 100 nM up to 2 hrs by liquid scintillation spectrometric method. The method in brief: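 Human CB2R CHO membranes (50 µg protein) were used for [3H]CP55940 dissociation in Tris buffer with 0.1% BSA, pH 7.4, with or without 100 nM test compound. Dissociation followed 0.5–120 min at 25 °C; filtration and scintillation counting. Nonspecific binding taken with 1 µM unlabelled ligand. Four experiments in duplicate.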

The test system of assay [6] is Mus musculus. Nature of the assay: Antinociceptive activity in CD-1 albino mouse model of oxaliplatin-induced neuropathic pain assessed as increase in licking latency at 20 mg/kg, po treated 15 mins after CB1R antagonist SR141716A treatment on day 15 post oxaliplatin treatment and measured up to 75 mins post dose by cold plate test. The format is functional, organism-based. The method in brief:
(§2)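 Male CD-1 mice on day 15 after oxaliplatin (2.4 mg kg-1 i.p., days 1-2, 5-9, 12-14) received the selective antagonist i.p., then the oral test dose. Cold plate at 4 °C with 60 s cut-off, licking latency read 15, 30, 45, 60 and 75 min post dose. 16 mice in 2 sets; ANOVA with Bonferroni.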

Assay [7] addresses Cannabinoid receptor 1 (Homo sapiens) (UniProt P21554). Nature of the assay: Positive allosteric modulation of human CB1R expressed in CHO cell membranes assessed as increase in [3H]CP55940 binding up to 1 uM after 60 mins by liquid scintillation spectrometric method relative to control.
For assay [8], the target named is T1, Monoglyceride lipase (Homo sapiens) (UniProt Q99685).
T1 sequence (whole entry): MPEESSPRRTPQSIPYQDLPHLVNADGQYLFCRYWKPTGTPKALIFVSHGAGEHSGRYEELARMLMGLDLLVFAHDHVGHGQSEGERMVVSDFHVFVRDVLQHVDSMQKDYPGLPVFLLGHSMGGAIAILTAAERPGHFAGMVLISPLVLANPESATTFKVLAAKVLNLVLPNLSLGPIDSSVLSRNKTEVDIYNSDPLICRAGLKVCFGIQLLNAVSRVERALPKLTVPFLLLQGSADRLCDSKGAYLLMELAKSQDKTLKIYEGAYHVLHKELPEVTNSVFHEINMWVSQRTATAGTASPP
Nature of the assay: Inhibition of recombinant human MAGL at <10 uM using 4-NPA as substrate after 30 mins by colorimetric method. The method in brief: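 Human recombinant MAGL, 11 ng/well, with 100 µM (final) 4-nitrophenylacetate in 10 mM Tris pH 7.2, 1 mM EDTA, 0.1 mg/ml BSA, at room temperature for 30 min. 4-Nitrophenol release read at 405 nm. Controls were no-compound and no-enzyme reactions.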

For assay [9], the system named is Mus musculus. Put plainly: Antinociceptive activity in CD-1 albino mouse model of oxaliplatin-induced neuropathic pain assessed as licking latency time at 20 mg/kg, po treated on day 15 post oxaliplatin treatment and measured at 60 mins post dose by cold plate test (reference value: 9.7 +/- 0.9 secs). The format is functional. The method in brief: (§3)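 Male CD-1 mice (22–25 g) received oxaliplatin 2.4 mg kg-1 i.p. in 5% glucose on days 1-2, 5-9 and 12-14; controls got vehicle. On day 15, a single oral dose in 1% carboxymethylcellulose was given. Cold plate held at 4 °C; latency to first hind-paw licking recorded, 60 s cut-off, at 15, 30, 45, 60 and 75 min. n=16 mice over 2 sets; one-way ANOVA with Bonferroni.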

Assay [10] relates to Mus musculus. Put plainly: Antinociceptive activity in CD-1 albino mouse model of oxaliplatin-induced neuropathic pain assessed as increase in licking latency at 5 to 10 mg/kg, po treated on day 15 post oxaliplatin treatment and measured at 30 to 60 mins post dose by cold plate test. Format: functional, organism-based. The gist of the method:
as §3

Assay [11] deals with Mus musculus. Put plainly: Antinociceptive activity in CD-1 albino mouse model of oxaliplatin-induced neuropathic pain assessed as licking latency time at 20 mg/kg, po treated on day 15 post oxaliplatin treatment and measured up to 15 mins post dose by cold plate test (reference value: 9.7 +/- 0.9 secs). The format is functional. The gist of the method: as §3
Assay [12] addresses Cannabinoid receptor 1 (Homo sapiens) (UniProt P21554). Put plainly: Allosteric modulation of human CB1R expressed in CHO cell membranes assessed as effect on CP55940-stimulated [35S]GTPgammaS binding at 100 nM after 90 mins by liquid scintillation counting method. The format is functional. The method in brief:
(§4)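 Membranes (1 mg/ml) from CHO cells stably expressing human CB1R or CB2R. Incubated with 0.1 nM [35S]GTPγS and 30 µM GDP in 50 mM Tris, 10 mM MgCl2, 100 mM NaCl, 0.2 mM EDTA, 1 mM DTT, pH 7.4, 0.1% DMSO, 30 °C for 90 min. Filtered on GF/B; scintillation counting. Duplicates; six experiments for CB1R, twelve for CB2R with CP55940.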
For orientation: Binding of GTPγS marks nucleotide exchange on a G protein.

Assay [13] shares this target. Nature of the assay: Positive allosteric modulation of human CB1R expressed in CHO cell membranes assessed as increase in [3H]CP55940 binding at 100 nM after 60 mins by liquid scintillation spectrometric method. The method in brief: as §1
The target in assay [14] is Cannabinoid receptor 2 (Homo sapiens) (UniProt P34972). Put plainly: Inhibition of [35S]GTPgammaS binding to human CB2R expressed in CHO cell membranes at 100 nM after 90 mins by liquid scintillation counting method. Format: functional. The method in brief:
as §4

Assay [15] has the same target. Nature of the assay: Positive allosteric modulation of human CB2R expressed in CHO cell membranes assessed as increase in 2-AG-stimulated [35S]GTPgammaS binding at 100 nM after 90 mins by liquid scintillation counting method. Format: functional. The gist of the method:
as §4

Assay [16] has the same target. Nature of the assay: Stimulation of [35S]GTPgammaS binding to human CB2R expressed in CHO cell membranes at 100 nM after 90 mins by liquid scintillation counting method. The format is functional. The method in brief:
as §4

Assay [17] has the same target. Put plainly: Positive allosteric modulation of human CB2R expressed in CHO cell membranes assessed as increase in CP55940-stimulated [35S]GTPgammaS binding at 100 nM after 90 mins by liquid scintillation counting method. The format is functional. The gist of the method: as §4
Assay [18] shares this target. Nature of the assay: Positive allosteric modulation of human CB2R expressed in CHO cell membranes assessed as increase in AEA-stimulated [35S]GTPgammaS binding at 100 nM after 90 mins by liquid scintillation counting method. The format is functional. The gist of the method: as §4
Assay [19] has as its system Mus musculus. Nature of the assay: Antinociceptive activity in CD-1 albino mouse model of oxaliplatin-induced neuropathic pain assessed as increase in licking latency at 20 mg/kg, po treated 15 mins after CB2R antagonist SR144528 treatment on day 15 post oxaliplatin treatment and measured up to 75 mins post dose by cold plate test. The format is functional, organism-based. The gist of the method:
as §2

Active and inactive are the calls of the source.

Sequence of Cannabinoid receptor 1 (Homo sapiens) (P21554 whole entry): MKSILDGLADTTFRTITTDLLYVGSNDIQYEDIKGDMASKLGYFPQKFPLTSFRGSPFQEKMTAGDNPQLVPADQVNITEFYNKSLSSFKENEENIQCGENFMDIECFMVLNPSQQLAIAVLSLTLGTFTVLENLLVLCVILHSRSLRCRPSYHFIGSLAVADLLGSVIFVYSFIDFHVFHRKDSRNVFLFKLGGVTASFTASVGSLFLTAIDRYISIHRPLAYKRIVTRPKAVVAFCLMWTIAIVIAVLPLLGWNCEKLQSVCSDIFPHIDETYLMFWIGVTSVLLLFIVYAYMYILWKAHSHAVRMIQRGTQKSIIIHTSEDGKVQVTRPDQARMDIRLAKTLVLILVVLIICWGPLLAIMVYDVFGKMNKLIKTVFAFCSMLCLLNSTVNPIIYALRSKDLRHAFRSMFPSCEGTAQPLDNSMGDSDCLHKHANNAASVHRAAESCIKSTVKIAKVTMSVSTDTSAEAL

`Cc1c(Br)c[nH]c(=O)c1NC(=O)C1CCCCCC1`: the result in assay [1] was inactive. Further, the inhibition result in assay [2] was “Active”.
With `Cc1c(Br)cn(Cc2ccc(F)cc2)c(=O)c1NC(=O)C1CCCCCC1`, the CI in [3] is 0.2012. The outcome in [4], in [12], in assay [16], in assay [18] and in [19] was inactive. Besides, the result in [5], in [1], in [6], in assay [10], in assay [13] and in [15] was Active. The outcome in [17] was Active. In addition, the Activity in assay [7] came out at 40%. Also, the inhibition result in assay [8] and in assay [14] was “inactive” throughout. Moreover, the Time was found to be 0.75 min in assay [9] and 0.5 min in assay [11].
`Cc1c(-c2ccccc2)cc(NC(=O)C2CCCCCC2)c(=O)n1Cc1ccc(F)cc1`: the outcome in assay [1] was inactive. Further, the outcome in assay [13] was Active.
As to `Cc1c(Br)cc(NC(=O)C2CCCCCC2)c(=O)n1Cc1ccc(F)cc1`, in [1], the result was inactive. Besides, the outcome in [13] was Active.
Consider `Cc1c(Cl)cc(NC(=O)C2CCCCCC2)c(=O)n1Cc1ccc(F)cc1`, for which the outcome in [1] was inactive. For the same compound, the inhibition result in [2] was “Active”.
As for `COc1ccc(-c2cc(NC(=O)C3CCCCCC3)c(=O)n(Cc3ccc(F)cc3)c2C)cc1`, in [1], the outcome was inactive. In addition, the outcome in assay [13] was Active.
As to `COc1ccc(-c2cn(Cc3ccc(F)cc3)c(=O)c(NC(=O)C3CCCCCC3)c2C)cc1`, the outcome in assay [1] was inactive. In addition, the outcome in [13] was Active.
In the case of `Cc1c(F)cc(NC(=O)C2CCCCCC2)c(=O)n1Cc1ccc(F)cc1`, the result in [1] was inactive. Besides, the result in assay [13] was Active.
With `Cc1c(-c2ccccc2)cn(Cc2ccc(F)cc2)c(=O)c1NC(=O)C1CCCCCC1`, the result in assay [1] was inactive. Further, the outcome in assay [13] was Active.
With `Cc1ccc(NC(=O)C2CCCCCC2)c(=O)n1Cc1ccc(F)cc1`, the result in assay [1] was inactive. Further, the inhibition result in assay [2] is “Active”.
Consider `Cc1ccn(Cc2ccc(F)cc2)c(=O)c1NC(=O)C1CCCCCC1`, for which, in assay [1], the result was inactive. Also, in assay [2], the inhibition entry was “Active”.
On to `Cc1c(Cl)cn(Cc2ccc(F)cc2)c(=O)c1NC(=O)C1CCCCCC1`, for which the outcome in assay [1] was inactive. The result in assay [13] was Active.
Turning to `O=C(Nc1c(O)c(Br)cn(Cc2ccc(F)cc2)c1=O)C1CCCCCC1`, the result in assay [1] and in assay [13] was Active.
